# Screening results (PubChem)
# Compounds with a hit are over-represented: about 2.6% of the library has one in this group of screens.
# HCV core dimer – blocks dimerization of HCV core protein | AID 1899 | inhibition, % at 5 µM | 300,000 compounds, 0.33% hits | TR-FRET GST/Flag-core106 dimerization, 1536-well;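 active means inhibition above the mean of all tested compounds plus 3 SD, set per screening campaign, cut at about 45% in these data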
#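 assay system = GST-tagged and Flag-tagged HCV core protein residues 1-106 | controls = unlabelled core106 and no-GST-core106 wells | incubation = compound-protein-antibody incubation 4 h at 22.5 °C | probe or stimulus = Eu donor and XL665 acceptor anti-tag antibodies | read-out = % inhibition based on acceptor/donor emission ratio | signal = TR-FRET 671 and 617 nm emission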
# ABHD5-PLIN5 inh – ABHD5-PLIN5 protein interaction inhibition; 360,000 compounds, 0.78% hits; inhibition, % at 4 µM; Q00G26+Q8WTS1; Split G. princeps luciferase complementation, luminescence, 4 h;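 active means inhibition above the mean inhibition across every tested compound plus 3 SD, cut at about 22% in these data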;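 further: 0% = DMSO only wells and the 100% control is not disclosed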
# NadD inh – NadD (S. aureus) enzyme inhibition. purified NadD enzyme, colorimetric absorbance read-out. inhibition, % at 20 µM. 360,000 compounds, 0.78% hits. AID 602399; in the data active means inhibition above about 26%
# rCAG binder – r(CAG) repeat RNA binding. TO-PRO-1 dye displacement fluorescence. inhibition, % at 3 µM. 370,000 compounds, 1.3% hits. AID 651821;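 active means inhibition above the plate cutoff, the mean of all test compounds on that plate plus 3 SD, cut at about 35% in these data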;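 further: 0% = DMSO alone and 100% = 100 µM mitoxantrone as full dye displacement; higher means more dye released from RNA so lower well fluorescence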
# NadD inh conf – confirmation of Staphylococcus aureus NadD inhibitors | shares compounds with NadD inh | purified S. aureus NadD, colorimetric enzyme assay | inhibition, % at 20 µM | 2,000 compounds, 13% hits; in the data active means inhibition mostly above about 42%, no sharp cut-off; inactive means mostly below about 42%
# The depositor's hits bear a star; x = no result given.
SMILES,HCV core dimer,ABHD5-PLIN5 inh,NadD inh,rCAG binder,NadD inh conf
O=C(N[C@H]1C/C=C\C[C@H](CC(=O)N(CCO)Cc2ccccc2)C(=O)N[C@H](Cc2c[nH]c3ccccc23)COC1=O)OCC1c2ccccc2-c2ccccc21,x,12,32*,16,17
Cc1cc2cc(CNC(=O)Nc3ccccc3)ccc2[nH]1,4,-2,49*,11,-5
O=c1[nH]c2cc([N+](=O)[O-])ccc2c2cc(Br)ccc12,x,-5,38*,21,11
COC(=O)C1(C(=O)OC)Cc2ccccc2N(S(=O)(=O)c2ccc(C)cc2)C1CC(C)=O (configuration not stated),x,3,x,6,x
O=C(NC1CC1)C1CCN(S(=O)(=O)c2cc([N+](=O)[O-])ccc2Cl)CC1,x,-5,52*,21,29
COc1ccc(CN2CCC(CNC(=O)Nc3ccccc3)CC2)cc1,x,x,x,0,x
COc1ccc(/C=C/C(=O)NC(=S)Nc2ccc(S(=O)(=O)N=C(N)N)cc2)cc1OC,20,6,30*,16,-3
OC(c1ccc(Cl)cc1)c1ncc(-c2cccc(F)c2)[nH]1 (configuration not stated),x,-11,-7,2,x
C[C@@H]1CN([C@H](C)CO)C(=O)c2cc(NC(=O)c3ccncc3)ccc2O[C@@H]1CN(C)C(=O)Nc1ccccc1,x,6,61*,-7,47*
O=S1(=O)CC(N2CCSCC2)CN1Cc1cn(Cc2ccccc2)nn1 (configuration not stated),x,-1,2,3,x
CCOc1ccc(C=NNc2ccc(S(=O)(=O)Nc3ccccc3C(=O)O)cc2[N+](=O)[O-])cc1,x,5,34*,x,76*
O=C(NNC(=S)NC(=O)c1sc2ccccc2c1Cl)c1ccc(Cl)cc1,15,-9,36*,25,13
Cc1cc(C)c2nc(SCC(=O)Nc3ccc(S(=O)(=O)N4CCCC4)cc3)c(C)cc2c1,-11,8,36*,10,9
O=C(O)c1cccc(NS(=O)(=O)c2ccc(Cl)c(C(=O)O)c2)c1,0,-8,-4,1,x
Cc1ccc(C)c(N2CCN(C(=O)c3ccc(Cn4c(=S)[nH]c5ccc(N6CCOCC6)cc5c4=O)cc3)CC2)c1,48*,1,30*,18,-3
Cc1ccc(N2C(=O)CC(N(CCc3ccccc3)C(=S)Nc3ccc(N(C)C)cc3)C2=O)cc1 (configuration not stated),9,8,37*,18,35*
COc1ccc(C(C)NC(=O)c2ccc(Cl)cc2)cc1OC (configuration not stated),-4,-2,2,-2,x
CCOC(=O)c1sc(NC(=O)c2cc3n(n2)C(C(F)(F)F)CC(c2cccs2)N3)c(C(=O)OCC)c1C (configuration not stated),2,-8,30*,3,3
Nc1cc(N)cc(Cc2ccccc2)c1,x,-1,33*,14,46
NC(CSC1(c2cccc3ccccc23)c2ccccc2-c2ccccc21)C(=O)O (configuration not stated),x,-19,42*,21,64*
O=C(O)c1ccc(C[n+]2c(-c3ccccc3)csc2Nc2ccccc2)cc1,13,3,10,1,x
Cc1ccccc1-n1nc2c(c1NC(=O)c1c(-c3ccccc3Cl)noc1C)CSC2,12,-2,63*,17,34
Cc1ccc(Cl)cc1Nc1nc(-c2sc(NC(=O)c3ccco3)nc2C)cs1,11,-16,36*,30,15
CCCCCn1nnnc1-c1nc2cc(C)c(C)cc2[nH]c1=O,x,1,6,10,x
COc1ccc(-c2nn(-c3ccccc3)cc2/C=N/NC(=O)c2cccc(S(=O)(=O)Nc3ccccc3OC)c2)cc1,37,6,45*,18,31
SMILES,HCV core dimer,ABHD5-PLIN5 inh,NadD inh,rCAG binder,NadD inh conf
COc1ccc(OC)c(NC(=O)c2cnc3n(c2=O)CCS3)c1,-2,6,-2,6,x
COc1ccc(NC(=O)Nc2nc(C(N)CC(C)C)cs2)cc1 (configuration not stated),x,2,-4,28,x
O=C(O)c1ccccc1/C=N/Nc1ccc(S(=O)(=O)N2CCCC2)cc1[N+](=O)[O-],-1,-1,-9,8,x
O=C(Nc1nnc(-c2ccc3c(c2)CCCC3)o1)c1ccc(Cl)cc1Cl,41,-2,36*,57*,24
Cc1cccc(C)c1-n1nnnc1C(c1ccnc2ccccc12)N1CCN(C(=O)OCc2ccccc2)CC1 (configuration not stated),x,2,16,3,x
COc1ccc(NC(=O)c2cn(-c3ccccc3)nc2-c2ccncc2)cc1,0,1,13,4,x
CC(=O)N1CCN(Cc2cc(=O)oc3ccccc23)CC1,x,3,-6,1,x
COc1ccc(/C=C2\SC(=S)N(NC(=O)c3ccncc3)C2=O)cc1OC,-11,x,x,x,x
COc1ccc(C(=O)Nc2ccc(N3CCOCC3)cc2)cc1S(=O)(=O)N1CCOCC1,x,-17,-2,-5,x
COc1ccc(/C=N/NC(=O)c2nc(-c3ccccc3)cc(-c3ccccc3)n2)cc1,38,5,39*,10,6
Cc1cc(C)n2nc(CNS(=O)(=O)c3ccc(C(C)(C)C)cc3)nc2n1,x,2,-5,0,x
Cc1ccc2nc(-c3ccc(C#N)cc3)c(Cc3cccc(F)c3)n2c1,x,x,x,6,x
COCCNC(=O)/C(C#N)=C/c1cccc(NC(=O)c2ccccc2Cl)c1,-1,5,3,2,x
CC[C@@H](NC(=O)[C@@H](Cc1ccccc1)NC(=O)CC[C@H]1O[C@@H](n2ccc(=O)[nH]c2=O)[C@H](O)[C@@H]1O)c1ccccc1,x,0,-5,0,x
Cc1cccc(Nc2nnc(SC/C(O)=C(\C#N)c3nc4ccccc4[nH]3)s2)c1C,34,6,45*,26,41
O=C(N=Nc1c(O)[nH]c2ccccc12)c1cccc(S(=O)(=O)N2CCCCC2)c1,5,-4,10,2,x
Cc1cccc(NC(=S)NNC(=O)c2cccc([N+](=O)[O-])c2)c1,0,-2,2,19,x
